Measured values taken from the RNAGym collection of RNA variant scans (doi:10.1038/nmeth.2970).

B1: NELF-E aptamer (parent)
chain: CCCAACGACUGCCGAGCGAGAUUACGCUUGAGCGCCCCACUGAGGAUGCCCACGGGCGAUUGGGGCACGG

Variants of: B1
Assay: HiTS-RAP
Conditions: with NELF-E (Drosophila)
In short: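 Aptamer DNA templates carrying a T7 promoter and ter site were sequenced on an Illumina GAIIx flowcell, then transcribed in situ by T7 RNA polymerase and halted by GST-Tus (30 minutes, 37°C). Clusters were imaged after 30-minute room-temperature equilibration with NELF-E-mOrange at 0.064 to 1000 nM in HEPES binding buffer, and only the first binding curve was used. Intensities were normalised to sequencing intensity and averaged per sequence. Kd came from weighted Hill fits, keeping fits with variance below 1,000,000.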

| Variant | Kd [nM] |
| --- | --- |
| CCCAACGACGUCCGAGCGAGAUUACGCUUGAGCGCCCCACUGAGGAUGCCCACGGGCGAUUGGGGCACGG | 5.48 |
| CCCAACGACUGCCGAGCAGGAUUACGCUUGAGCGCCCCACUGAGGAUGCCCACGGGCGAUUGGGGCACGG | 5.36 |
| CCCAACGAGUGCCGAGCGAGAUUACGCUUGAGCGCCACACUGAGGAUGCCCACGGGCGAUUGGGGCACGG | 15.8 |
| CCCCACGACUGCCGAGCGAGAGUACGCUUGAGCGCCCCACUGAGGAUGCCCACGGGCGAUUGGGGCACGG | 6.04 |
| CCCAACGACUUCCGAGCGAGAUUACGCUUGAGCGCCCCACUGAGGAUGCCCACGGGCGAUUGUGGCACGG | 8.25 |
| CCCGACGACUGCCGAGCGAGAUUACGCUUGAGCGCACCACUGAGGAUGCCCACGGGCGAUUGGGGCACGG | 7.98 |
| CCCUACGACUGCCGAGCGAGAUUACGCUUGAGCGCCCCACUGAGGAUGCCCACGGGCGGUUGGGGCACGG | 70.4 |
| CCCAUCGACUGCCGAGCGAGACUACGCUUGAGCGCCCCACUGAGGAUGCCCACGGGCGAUUGGGGCACGG | 5.1 |
| CCCAACGACUGGCGAGGGAGAUUACGCUUGAGCGCCCCACUGAGGAUGCCCACGGGCGAUUGGGGCACGG | 5.66 |
| CCCAAGGACUGCCGAGCGAGAUUACGCUUGAGCGCCCCACUGAGGAUGCCCAUGGGCGAUUGGGGCACGG | 4.15 |
| CCCAACGACUGCCGAGCGAGAUUACGCUGGAGCGCCCCACUGAGGAUGCCCACGGGUGAUUGGGGCACGG | 5.61 |
| CCCAACGACUGCGGAGCGAGGUUACGCUUGAGCGCCCCACUGAGGAUGCCCACGGGCGAUUGGGGCACGG | 4.63 |
| CCCAACGACUGGCGAGCGAGAUUACGCUUGAGCGCCCCACUGAGGAUACCCACGGGCGAUUGGGGCACGG | 9.02 |
| CCCAAUGAUUGCCGAGCGAGAUUACGCUUGAGCGCCCCACUGAGGAUGCCCACGGGCGAUUGGGGCACGG | 5.38 |
| CCCAACGACUGCCGAGCGAGAGUUCGCUUGAGCGCCCCACUGAGGAUGCCCACGGGCGAUUGGGGCACGG | 7.45 |
| CCCAACGACUGCCUAGCGAGAUUACGCUUGAGCGCUCCACUGAGGAUGCCCACGGGCGAUUGGGGCACGG | 8.6 |
| CCCAACGAUUGCCGAGCGAGAUUACGCUUGAGCGCCCCACUGAGGAUGCCCACGGGCGAUUGGGUCACGG | 6.78 |
| CCCAACGACUGCGGAGCGAGAUUACGCUUGGGCGCCCCACUGAGGAUGCCCACGGGCGAUUGGGGCACGG | 7.08 |
| CCCAACGACUGCCGAGCGAGAUUGCGCUUGAGCGCCCCACUGAGUAUGCCCACGGGCGAUUGGGGCACGG | 6.64 |
| CCCAACUACUGCCGAGCGAGAUUACGCUUGAGGGCCCCACUGAGGAUGCCCACGGGCGAUUGGGGCACGG | 5.51 |

| Variant | Kd [nM] |
| --- | --- |
| CCCAACGACUGCCGAUCGAGAUUACGCUUGAGCGCCCCACUGAGGAUGCCCACGGGCGAUUGGGGUACGG | 5.92 |
| CCCAACUACUGCCGAGCGAGAUUACGCUUGAGCGCCCCACUGAGGAUGCCCAUGGGCGAUUGGGGCACGG | 4.6 |
| CCCAACGAGUGCCGAGCGAGAUUACGCUUAAGCGCCCCACUGAGGAUGCCCACGGGCGAUUGGGGCACGG | 4.33 |
| CCCAACUACUGCCGAGCGAGAUUACGCUUGAGCGCCCCACUGAGGAUGCCCACAGGCGAUUGGGGCACGG | 15.7 |
| CCCAACGACUGCCGAGCGAGAUGACGCUUGAGCGCCCCACUGAGGAUGCCCACGGGCGAUUGGGGCACGG | 4.99 |
| CCCAACGACUGCCUAGCGAGAUUACGCUUGAGCGCCCCACUGAGGAUGCCCACGGGCGAUUGUGGCACGG | 12.8 |
| CCCAUCGACUGCCGAGCGAGAUUACGCUUGAGCGCCCCACUGAGGAUGCCCACGGGCGAUUGGGGCGCGG | 6.53 |
| CCCAACGACUGCCAAGCGAGAUUACGCUUGAGCGCCCCACUGAGGAUGCCCGCGGGCGAUUGGGGCACGG | 4.13 |
| CCCAGCGACUGCCGAGCGAGAUUACGCUUGAGCGCCCCACUGAGGGUGCCCACGGGCGAUUGGGGCACGG | 15.3 |
| CCCAACGACUCCCGAGCGAGAUUACGCUUGAGCGCCCCACUGAGGAUGCCCACGGGCGAUUGGGGCACGG | 6.3 |
| CCCGACGACUGCCGAGCGAGAUUACGCUUGAGCGCCCCACUGAGGUUGCCCACGGGCGAUUGGGGCACGG | 72.7 |
| CCCAACGACUGCCAAGCGAGAUUACGCUUGAGCGCCCCACUGAGGAUGCCCACGGGCGAUUGAGGCACGG | 12 |
| CCCUACGACUGCCGAGCGAGAUUACGCUUGAACGCCCCACUGAGGAUGCCCACGGGCGAUUGGGGCACGG | 5.67 |
| CCCAUCGACUGCCGAGCGAGAUUACGCUUGAGCGCCCCACUGAGGAUGCUCACGGGCGAUUGGGGCACGG | 15 |
| CCCAACGUCUGCCGAGCGAGGUUACGCUUGAGCGCCCCACUGAGGAUGCCCACGGGCGAUUGGGGCACGG | 6.05 |
| CCCAACGACUGCCGAGCGAGAGUACGCUUGAGUGCCCCACUGAGGAUGCCCACGGGCGAUUGGGGCACGG | 5.57 |
| CCCAACGAGUGCCGAGUGAGAUUACGCUUGAGCGCCCCACUGAGGAUGCCCACGGGCGAUUGGGGCACGG | 4.67 |
| CCCAACGACAGCCGAGCGAGAGUACGCUUGAGCGCCCCACUGAGGAUGCCCACGGGCGAUUGGGGCACGG | 5.49 |
| CCCAACGACUGCCGAGCGAGAUUGCGCAUGAGCGCCCCACUGAGGAUGCCCACGGGCGAUUGGGGCACGG | 3.42 |
